Test results as given in ChEMBL document CHEMBL1135355, “Synthesis of novel water soluble benzylazolium prodrugs of lipophilic azole antifungals” (Bioorg Med Chem Lett, 2002).

Legend:
[1] = Conversion rate of the prodrug in human plasma; format: ADME, cell-free
Procedure, shortened: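 Disappearance of prodrug through ester hydrolysis was followed, and the rate was expressed as half-life (T1/2, min).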

Rattus norvegicus [2] = assay: Effective dose required to inhibit the pulmonary […] infection was determined in rat by intravenous administration; format: functional
Procedure, shortened: (§1)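 Pulmonary A. fumigatus CF437 model in male Fisher rats immunosuppressed with cortisone acetate before infection. Dosed twice on the first day and once daily over the following 4 days, iv or po as the line states. ED50 determined on day 14.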

Rattus norvegicus [3] = assay: Effective dose required to inhibit the systemic […] infection was determined in rat by peroral administration; format: functional; conditions: po
Procedure, shortened: (§2)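 Systemic A. fumigatus CF437 infection in male Fisher rats. Treatment twice on day 1, then once daily for the next 4 days, iv or po as the line states. ED50 taken on day 14.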

Rattus norvegicus [4] = assay: Effective dose required to inhibit the systemic […] infection was determined in rat by intravenous administration; format: functional; procedure, shortened: as §2
Rattus norvegicus [5] = assay: Effective dose required to inhibit the pulmonary […] infection was determined in rat by peroral administration; format: functional; conditions: po; procedure, shortened: as §1
Rattus norvegicus [6] = assay: Effective dose required to inhibit the systemic Candida albicans infection was determined in rat by peroral administration; format: functional; conditions: po
Procedure, shortened: (§3)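 Male Fisher rats infected systemically with C. albicans ATCC48130. Dosing at 0, 4, 24 and 48 h post-infection, given iv or po as the line states. ED50 derived on day 14.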

Rattus norvegicus [7] = assay: Effective dose required to inhibit the systemic Candida albicans infection was determined in rat by intravenous administration; format: functional; procedure, shortened: as §3
[8] = Solubility of the prodrug in water was determined; format: physicochemical; conditions: buffer

T1/2 [1] [h] | Solubility [8] [µg/mL] | Structure (SMILES) | ED50 (Rattus norvegicus [2]) [µmol/kg] | ED50 (Rattus norvegicus [3]) [µmol/kg] | ED50 (Rattus norvegicus [4]) [µmol/kg] | ED50 (Rattus norvegicus [5]) [µmol/kg] | ED50 (Rattus norvegicus [6]) [µmol/kg] | ED50 (Rattus norvegicus [7]) [µmol/kg]
< 0.033 | 49000 | CNCC(=O)Oc1c(C)cc(C[n+]2cnn(C[C@](O)(c3ccc(F)cc3F)[C@@H](C)c3nc(-c4ccc(C#N)cc4)cs3)c2)cc1C.Cl.[Br-] | 8 | 19 | 17 | 17 | 4.7 | 4.6
2.1 | > 5000 | Cc1cc(C[n+]2cnn(C[C@](O)(c3ccc(F)cc3F)[C@@H](C)c3nc(-c4ccc(C#N)cc4)cs3)c2)cc(C)c1OC(=O)[C@@H]1CCCN1.O=C(O)C(F)(F)F.[Br-] | 17 | > 55 | > 35 | 18 | < 2.1 | 3.5
 | < 1 | C[C@@H](c1nc(-c2ccc(C#N)cc2)cs1)[C@](O)(Cn1cncn1)c1ccc(F)cc1F [RAVUCONAZOLE] |  | 11 |  | 19 | 1.6 | 
